The record followed here is ChEMBL document CHEMBL1131008, “Substituted halogenated arylsulfonamides: a new class of sigma receptor binding tumor imaging agents” (J Med Chem, 1998).

Structures are written as SMILES. pKi: −log10 of the molar value.

The assay deals with Sigma 2 receptor. In words: Inhibition of [3H]-DTG binding to sigma-2 receptor of rat liver membranes with 1 uM dextrallorphan. The format is cell membranes, Membrane. The essentials:
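Rat liver membranes (150-200 µg protein) incubated with 5 nM [3H]DTG plus 1 µM dextrallorphan to mask sigma-1 sites, in 50 mM Tris-HCl pH 8.0, 120 min at 25 °C. […] Filtration assay. IC50 from curve fitting, converted to Ki via Cheng-Prusoff. Two or three experiments, each in duplicate.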
One may read the pKi as the negative decadic logarithm of the Ki, by convention in mol/L. Compound `COc1ccc(S(=O)(=O)N(C)CCN2CCCCCC2)cc1I` had a pKi of 6.47.

For the compound `O=S(=O)(NCCN1CCCCC1)c1ccc(I)cc1`, the pKi is 6.69. Take `CCN(CC)CCNS(=O)(=O)c1ccc(Br)cc1`: the pKi is 5.55. In turn, `CN(CCN1CCCCCC1)S(=O)(=O)c1ccc(I)cc1` showed a pKi of 7.63. The figure for `O=S(=O)(NCCN1CCCC1)c1ccc(I)cc1` is 6.00; for `O=S(=O)(NCCN1CCCCCC1)c1ccc(Br)cc1` it is 6.70.

For `O=S(=O)(NCCN1CCCCC1)c1ccc(Br)cc1`, the pKi is 6.34. As for `O=S(=O)(NCCN1CCCCCC1)c1ccc(I)cc1`, the figure is 6.72; as for `COc1ccc(S(=O)(=O)NCCN2CCCCC2)cc1I`, 6.35. The compound `CCN(CC)CCNS(=O)(=O)c1ccc(I)cc1` had a pKi of 5.62. As for `O=S(=O)(NCCN1CCCC1)c1ccc(Br)cc1`, the pKi was 5.83. Regarding `CN(CCN1CCCCCC1)S(=O)(=O)c1ccc(Br)cc1`, the pKi was 7.35.
